Measured values: ChEMBL document CHEMBL3616444, “Design, synthesis and pharmacological evaluation of pyrimidobenzothiazole-3-carboxylate derivatives as selective L-type calcium channel blockers” (Bioorg Med Chem, 2015)

Tests used:
[1] = biological target: Myosin light chain kinase, smooth muscle (Homo sapiens, UniProt Q15746); experiment: Inhibition of MLCK (unknown origin) incubated for 15 mins using [gamma-32P]-ATP by scintillation counting method
Outline: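 Active MLCK thawed on ice with kinase assay and dilution buffers and substrate; reaction with γ-32P-ATP incubated 15 min at 30 °C in a water bath, spotted on phosphocellulose P81 paper, washed three times ~10 min in 1% phosphoric acid. Radioactivity by scintillation counting, blank-corrected cpm converted to specific activity (nmol/min/mg); IC50 from log plots, at least five determinations per concentration.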

[2] = Inhibition of porcine kidney ACE assessed as reduction in hippuryl-histidyl-leucine hydrolysis to hippuric acid release incubated for 30 mins high-throughput colorimetric method; parameters: species or system Sus scrofa
Outline: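 Porcine kidney ACE in 1 M sodium borate buffer pH 8.2 with 0.3 M NaCl and 5 mM HHL substrate (stock); 37 °C for 30 min, stopped with 1 M HCl. Released hippuric acid complexed with pyridine and benzene sulfonyl chloride, cooled on ice, yellow colour read at 410 nm; IC50 from log plots, at least five determinations per concentration.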

Rattus norvegicus [3] = experiment: Antihypertensive activity in Norwegian albino rat model of DOCA-salt-induced hypertension assessed as inhibition of systolic blood pressure at 10 mg/kg, po after 1 hr by non-invasive tail cuff method relative to control; assay type: functional
Outline: (§1)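 DOCA-salt hypertensive rats; systolic pressure by tail cuff after 10 mg/kg, recorded hourly from 0 to 10 h; percent inhibition computed. Data as mean ± SEM, repeated-measures ANOVA.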

Rattus norvegicus [4] = experiment: Antihypertensive activity in Norwegian albino rat model of DOCA-salt-induced hypertension assessed as inhibition of systolic blood pressure at 10 mg/kg, po after 2 hrs by non-invasive tail cuff method relative to control; assay type: functional; outline: as §1
Rattus norvegicus [5] = experiment: Antihypertensive activity in Norwegian albino rat model of DOCA-salt-induced hypertension assessed as inhibition of systolic blood pressure at 10 mg/kg, po after 3 hrs by non-invasive tail cuff method relative to control; assay type: functional; outline: as §1
Rattus norvegicus [6] = experiment: Antihypertensive activity in Norwegian albino rat model of DOCA-salt-induced hypertension assessed as inhibition of systolic blood pressure at 10 mg/kg, po after 4 hrs by non-invasive tail cuff method relative to control; assay type: functional; outline: as §1
Rattus norvegicus [7] = experiment: Antihypertensive activity in Norwegian albino rat model of DOCA-salt-induced hypertension assessed as inhibition of systolic blood pressure at 10 mg/kg, po after 5 hrs by non-invasive tail cuff method relative to control; assay type: functional; outline: as §1
Rattus norvegicus [8] = experiment: Antihypertensive activity in Norwegian albino rat model of DOCA-salt-induced hypertension assessed as inhibition of systolic blood pressure at 10 mg/kg, po after 6 hrs by non-invasive tail cuff method relative to control; assay type: functional; outline: as §1
Rattus norvegicus [9] = experiment: Antihypertensive activity in Norwegian albino rat model of DOCA-salt-induced hypertension assessed as inhibition of systolic blood pressure at 10 mg/kg, po after 7 hrs by non-invasive tail cuff method relative to control; assay type: functional; outline: as §1
Rattus norvegicus [10] = experiment: Antihypertensive activity in Norwegian albino rat model of DOCA-salt-induced hypertension assessed as inhibition of systolic blood pressure at 10 mg/kg, po after 8 hrs by non-invasive tail cuff method relative to control; assay type: functional; outline: as §1
Rattus norvegicus [11] = experiment: Antihypertensive activity in Norwegian albino rat model of DOCA-salt-induced hypertension assessed as inhibition of systolic blood pressure at 10 mg/kg, po after 9 hrs by non-invasive tail cuff method relative to control; assay type: functional; outline: as §1
Rattus norvegicus [12] = experiment: Antihypertensive activity in Norwegian albino rat model of DOCA-salt-induced hypertension assessed as inhibition of systolic blood pressure at 10 mg/kg, po after 10 hrs by non-invasive tail cuff method relative to control; assay type: functional; outline: as §1
Rattus norvegicus [13] = experiment: Antihypertensive activity in Norwegian albino rat assessed as inhibition of systolic blood pressure at 10 mg/kg, po after 0.15 hrs by invasive carotid artery cannulation method relative to control; assay type: functional
Rattus norvegicus [14] = experiment: Antihypertensive activity in Norwegian albino rat assessed as inhibition of systolic blood pressure at 10 mg/kg, po after 0.3 hrs by invasive carotid artery cannulation method relative to control; assay type: functional
Rattus norvegicus [15] = experiment: Antihypertensive activity in Norwegian albino rat assessed as inhibition of systolic blood pressure at 10 mg/kg, po after 1 hr by invasive carotid artery cannulation method relative to control; assay type: functional
Rattus norvegicus [16] = experiment: Antihypertensive activity in Norwegian albino rat assessed as inhibition of systolic blood pressure at 10 mg/kg, po after 2 hrs by invasive carotid artery cannulation method relative to control; assay type: functional
Rattus norvegicus [17] = experiment: Antihypertensive activity in Norwegian albino rat assessed as inhibition of systolic blood pressure at 10 mg/kg, po after 3 hrs by invasive carotid artery cannulation method relative to control; assay type: functional
Rattus norvegicus [18] = experiment: Antihypertensive activity in Norwegian albino rat assessed as inhibition of systolic blood pressure at 10 mg/kg, po after 4 hrs by invasive carotid artery cannulation method relative to control; assay type: functional
Rattus norvegicus [19] = experiment: Gastrointestinal toxicity in Norwegian rat assessed as ulcerative index at 50 mg/kg, po after 17 hrs; assay type: organism-based; settings: in vivo
physchem = settings: buffer, pH 7.4

Sequence of Myosin light chain kinase, smooth muscle (Q15746 whole entry): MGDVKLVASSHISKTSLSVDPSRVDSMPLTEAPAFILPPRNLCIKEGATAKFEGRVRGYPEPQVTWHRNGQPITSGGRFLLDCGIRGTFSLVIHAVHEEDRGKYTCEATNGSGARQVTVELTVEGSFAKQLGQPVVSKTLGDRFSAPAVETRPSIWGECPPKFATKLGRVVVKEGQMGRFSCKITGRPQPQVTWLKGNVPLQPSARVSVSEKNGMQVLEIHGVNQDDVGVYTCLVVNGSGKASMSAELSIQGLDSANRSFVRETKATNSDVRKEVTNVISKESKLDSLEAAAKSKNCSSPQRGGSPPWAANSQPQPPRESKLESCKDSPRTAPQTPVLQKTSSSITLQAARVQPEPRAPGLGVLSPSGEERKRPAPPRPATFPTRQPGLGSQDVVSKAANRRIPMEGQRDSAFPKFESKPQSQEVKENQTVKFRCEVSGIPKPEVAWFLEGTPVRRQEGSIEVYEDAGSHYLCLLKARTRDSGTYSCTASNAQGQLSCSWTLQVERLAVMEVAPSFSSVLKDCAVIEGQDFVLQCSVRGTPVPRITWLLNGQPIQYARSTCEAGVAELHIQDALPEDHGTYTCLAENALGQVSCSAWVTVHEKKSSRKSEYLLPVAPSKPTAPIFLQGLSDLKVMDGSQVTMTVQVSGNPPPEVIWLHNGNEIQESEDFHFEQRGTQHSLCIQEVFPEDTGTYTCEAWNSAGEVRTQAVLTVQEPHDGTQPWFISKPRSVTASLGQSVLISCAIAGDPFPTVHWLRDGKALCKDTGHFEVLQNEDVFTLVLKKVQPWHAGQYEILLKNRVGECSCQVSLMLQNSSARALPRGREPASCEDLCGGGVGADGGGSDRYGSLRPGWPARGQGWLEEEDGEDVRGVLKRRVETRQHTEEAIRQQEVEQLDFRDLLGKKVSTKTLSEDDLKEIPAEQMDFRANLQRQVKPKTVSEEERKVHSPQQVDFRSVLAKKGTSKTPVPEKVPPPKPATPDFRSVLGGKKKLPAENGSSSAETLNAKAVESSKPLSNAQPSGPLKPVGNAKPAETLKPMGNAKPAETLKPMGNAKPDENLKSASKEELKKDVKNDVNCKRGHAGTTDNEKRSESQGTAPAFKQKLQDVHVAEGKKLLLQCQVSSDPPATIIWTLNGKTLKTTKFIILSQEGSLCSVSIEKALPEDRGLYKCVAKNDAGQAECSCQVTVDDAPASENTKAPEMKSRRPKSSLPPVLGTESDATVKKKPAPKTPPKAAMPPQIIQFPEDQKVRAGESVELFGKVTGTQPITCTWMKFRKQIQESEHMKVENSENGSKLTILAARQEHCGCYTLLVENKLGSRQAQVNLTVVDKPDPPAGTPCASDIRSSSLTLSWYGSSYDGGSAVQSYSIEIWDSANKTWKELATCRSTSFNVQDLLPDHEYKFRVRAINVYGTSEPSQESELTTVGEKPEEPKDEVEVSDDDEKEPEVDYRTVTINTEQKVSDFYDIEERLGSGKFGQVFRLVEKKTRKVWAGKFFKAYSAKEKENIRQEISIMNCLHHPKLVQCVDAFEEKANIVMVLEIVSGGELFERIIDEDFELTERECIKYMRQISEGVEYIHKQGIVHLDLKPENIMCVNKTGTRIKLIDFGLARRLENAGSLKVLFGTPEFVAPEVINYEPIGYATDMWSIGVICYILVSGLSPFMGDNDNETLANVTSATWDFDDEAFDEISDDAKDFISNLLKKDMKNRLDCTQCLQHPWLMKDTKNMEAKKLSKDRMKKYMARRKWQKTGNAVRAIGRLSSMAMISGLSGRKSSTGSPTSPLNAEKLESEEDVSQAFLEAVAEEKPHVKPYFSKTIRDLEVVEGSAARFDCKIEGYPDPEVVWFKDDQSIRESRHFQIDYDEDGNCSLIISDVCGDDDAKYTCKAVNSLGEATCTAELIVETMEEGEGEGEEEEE

| IC50 ([1]; read-out: IC50) [µM] | IC50 [2] [µM] | IC50 ([1]; read-out: pIC50 (converted)) [µM] | Structure (SMILES) | inhibition in vivo at 10 mg/kg (Rattus norvegicus [3]) [%] | inhibition in vivo at 10 mg/kg (Rattus norvegicus [4]) [%] | inhibition in vivo at 10 mg/kg (Rattus norvegicus [5]) [%] | inhibition in vivo at 10 mg/kg (Rattus norvegicus [6]) [%] | inhibition in vivo at 10 mg/kg (Rattus norvegicus [7]) [%] | inhibition in vivo at 10 mg/kg (Rattus norvegicus [8]) [%] | inhibition in vivo at 10 mg/kg (Rattus norvegicus [9]) [%] | inhibition in vivo at 10 mg/kg (Rattus norvegicus [10]) [%] | inhibition in vivo at 10 mg/kg (Rattus norvegicus [11]) [%] | inhibition in vivo at 10 mg/kg (Rattus norvegicus [12]) [%] | other results |
| --- | --- | --- | --- | --- | --- | --- | --- | --- | --- | --- | --- | --- | --- | --- |
| > 100 | > 100 | – | Cc1cc(C)nc(Nc2nc3ccccc3s2)n1 | 0.44 | 0 | 0.44 | 1.33 | 5.33 | 7.11 | 8.44 | 8.44 | 8.89 | 8.89 | – |
| > 100 | > 100 | – | CC(=O)c1c(C)nc(Nc2nc3ccccc3s2)nc1C | 0.88 | 0.44 | 0.88 | 2.21 | 5.31 | 7.08 | 7.52 | 7.52 | 7.96 | 8.41 | – |
| 18.2 | > 100 | 5490 | CCOC(=O)C1=C(C)NC(OC)N(CC(=O)c2ccc(OC)cc2)C1c1ccc(Cl)cc1 (stereo not drawn) | – | – | – | – | – | – | – | – | – | – | – |
| 9.8 | > 100 | 10200 | COC(=O)C1=C(C)N=C2Sc3ccccc3N2C1c1ccccc1Cl (stereo not drawn) | 1.77 | 2.65 | 14.6 | 18.1 | 22.6 | 24.8 | 27 | 28.8 | 31.4 | 33.6 | – |
| 9.1 | > 100 | 11000 | COC(=O)C1=C(C)N=C2Sc3ccccc3N2C1c1ccc(Cl)cc1 (stereo not drawn) | 2.65 | 11.5 | 14.6 | 24.8 | 28.8 | 28.8 | 31.4 | 33.6 | 38 | 40.3 | inhibition in vivo at 10 mg/kg (Rattus norvegicus [13]): 2.21%; inhibition in vivo at 10 mg/kg (Rattus norvegicus [14]): 4.42%; inhibition in vivo at 10 mg/kg (Rattus norvegicus [15]): 15.9%; inhibition in vivo at 10 mg/kg (Rattus norvegicus [16]): 24.8%; inhibition in vivo at 10 mg/kg (Rattus norvegicus [17]): 31%; inhibition in vivo at 10 mg/kg (Rattus norvegicus [18]): 49.6%; UI (Rattus norvegicus [19]): 0.36; logD (physchem): 5.44 |
| 4.3 | > 100 | 23300 | COC(=O)C1=C(C)N=C2Sc3ccccc3N2C1c1ccccc1O (stereo not drawn) | 3.57 | 8.48 | 19.6 | 24.1 | 26.3 | 33 | 36.6 | 42 | 43.8 | 46.4 | – |
| 4.21 | > 100 | 23800 | COC(=O)C1=C(C)N=C2Sc3ccccc3N2C1c1ccc(O)cc1 (stereo not drawn) | 3.51 | 7.89 | 19.7 | 25.4 | 29.4 | 34.2 | 38.2 | 39.5 | 40.8 | 42.1 | – |
| 4.37 | > 100 | 22900 | COC(=O)C1=C(C)N=C2Sc3ccccc3N2C1c1ccc(N(C)C)cc1 (stereo not drawn) | 1.77 | 2.65 | 14.6 | 18.1 | 22.6 | 24.8 | 27 | 28.8 | 31.4 | 33.6 | – |
| 10.8 | > 100 | 9260 | CCOC(=O)C1=C(C)N=C2Sc3ccccc3N2C1c1ccccc1Cl (stereo not drawn) | 1.77 | 2.65 | 14.6 | 18.1 | 22.6 | 24.8 | 27 | 28.8 | 31.4 | 33.6 | – |
| > 100 | > 100 | – | CCc1nc(Nc2nc3ccccc3s2)nc(C)c1C(C)=O | 0.44 | 0 | 0.44 | 1.33 | 6.22 | 7.56 | 8 | 8 | 8.44 | 8.89 | – |
| 41.3 | > 100 | 2420 | CCOC(=O)C1=C(C)NC(OC)N(CC(=O)c2ccc(Cl)cc2)C1c1ccc(Cl)cc1 (stereo not drawn) | – | – | – | – | – | – | – | – | – | – | – |
| 15.2 | > 100 | 6580 | CCOC(=O)C1=C(C)NC(OC)N(CC(=O)c2ccc(Cl)cc2)C1c1ccc(O)cc1 (stereo not drawn) | – | – | – | – | – | – | – | – | – | – | – |
| 9.8 | > 100 | 10.2 | CCOC(=O)C1=C(C)NC(OC)N(CC(=O)c2ccc(OC)cc2)C1c1ccc(O)cc1 (stereo not drawn) | – | – | – | – | – | – | – | – | – | – | – |
| 4.1 | > 100 | 24.4 | CCOC(=O)C1=C(C)NC(OC)N(CC(=O)c2ccc(OC)cc2)C1c1ccc(OC)cc1 (stereo not drawn) | – | – | – | – | – | – | – | – | – | – | – |
| 31.3 | > 100 | 3190 | CCOC(=O)C1=C(C)NC(OC)N(CC(=O)c2ccccc2)C1c1ccc(Cl)cc1 (stereo not drawn) | – | – | – | – | – | – | – | – | – | – | – |
| 19.2 | > 100 | 5210 | CCOC(=O)C1=C(C)NC(OC)N(CC(=O)c2ccccc2)C1c1ccc(C)cc1 (stereo not drawn) | – | – | – | – | – | – | – | – | – | – | – |
| 5.1 | > 100 | 19.6 | CCOC(=O)C1=C(C)NC(OC)N(CC(=O)c2ccc(OC)cc2)C1c1ccc(C)cc1 (stereo not drawn) | – | – | – | – | – | – | – | – | – | – | – |
| 30.3 | > 100 | 3300 | CCOC(=O)C1=C(C)NC(OC)N(CC(=O)c2ccc(Cl)cc2)C1c1ccc(OC)cc1 (stereo not drawn) | – | – | – | – | – | – | – | – | – | – | – |
| 29.2 | > 100 | 3420 | CCOC(=O)C1=C(C)NC(OC)N(CC(=O)c2ccc(Cl)cc2)C1c1ccc(C)cc1 (stereo not drawn) | – | – | – | – | – | – | – | – | – | – | – |
| 23.3 | > 100 | 4290 | CCOC(=O)C1=C(C)NC(OC)N(CC(=O)c2ccccc2)C1c1ccccc1 (stereo not drawn) | – | – | – | – | – | – | – | – | – | – | – |
| 33.3 | > 100 | 3000 | CCOC(=O)C1=C(C)NC(OC)N(CC(=O)c2ccc(Cl)cc2)C1c1ccccc1 (stereo not drawn) | – | – | – | – | – | – | – | – | – | – | – |
| 7.4 | > 100 | 13.5 | CCOC(=O)C1=C(C)NC(OC)N(CC(=O)c2ccccc2)C1c1ccc(OC)cc1 (stereo not drawn) | – | – | – | – | – | – | – | – | – | – | – |
| 13.3 | > 100 | 7.52 | CCOC(=O)C1=C(C)NC(OC)N(CC(=O)c2ccc(OC)cc2)C1c1ccccc1 (stereo not drawn) | – | – | – | – | – | – | – | – | – | – | – |
| 10.2 | > 100 | 9.8 | CCOC(=O)C1=C(C)NC(OC)N(CC(=O)c2ccccc2)C1c1ccc(O)cc1 (stereo not drawn) | – | – | – | – | – | – | – | – | – | – | – |
| – | – | – | CC(C)Cc1ccc(C(C)C(=O)O)cc1 (stereo not drawn) [IBUPROFEN] | – | – | – | – | – | – | – | – | – | – | UI (Rattus norvegicus [19]): 1.97 |
